Consider twelve molecules from ChEMBL document CHEMBL1156778, “Synthesis and structure-activity studies of biphenyl analogues of the tuberculosis drug (6S)-2-nitro-6-{[4-(trifluoromethoxy)benzyl]oxy}-6,7-dihydro-5H-imidazo[2,1-b][1,3]oxazine (PA-824)” (J Med Chem, 2010).

The subject of data set [1] is Mycobacterium tuberculosis. The data set can be described thus: Antitubercular activity against Mycobacterium tuberculosis H37Rv in aerobic condition after 7 days by microplate alamar blue assay. In kind it is functional. Particulars: 168 h. In a few lines: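 M. tuberculosis H37Rv, replicating culture; 8-day microplate assay with Alamar blue added on day 7 to read growth. […] Mean of at least two independent determinations ± SD.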

The subject of data set [2] is Mycobacterium tuberculosis. The data set can be described thus: Antitubercular activity against Mycobacterium tuberculosis H37Rv infected in BALB/c mouse assessed as ratio of lung CFU for compound to lung CFU for PA-824 at 100 mg/kg, po daily for 5 days a week for 3 weeks. It is filed as functional.
Data set [3] can be described thus: Metabolic stability in pooled human liver microsomes assessed as compound remaining after 1 hr by LC-MS-MS. It is filed as ADME, Microsome. The settings on record: read-out: Stability. In a few lines: (§1)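 Test compound at 1 μM with pooled CD-1 mouse or human liver microsomes (0.5 mg/mL protein) and NADPH-regenerating system (3.3 mM MgCl2, 3.3 mM G6P, 0.4 U/mL G6PD, 1.3 mM NADP+) in 75 mM phosphate, pH 7.4, 0.5% DMSO, 37 °C. Stopped at 0 and 60 min with MeCN containing metoprolol internal standard. LC-MS/MS (ESI, SRM), duplicates. % remaining = 100 × mean peak-area ratio at 60 min / at 0 min.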

The test system of data set [4] is Mycobacterium tuberculosis. The data set can be described thus: Antitubercular activity against Mycobacterium tuberculosis H37Rv in anaerobic condition after 7 days by low oxygen recovery assay. It is filed as functional. Particulars: 168 h.
Data set [5] has as its system Mycobacterium tuberculosis. The data set is described as follows: Antitubercular activity against Mycobacterium tuberculosis H37Rv infected in BALB/c mouse measured per mouse at 100 mg/kg, po daily for 5 days a week for 3 weeks. It is filed as functional.
Data set [6] in a line: Metabolic stability in pooled CD1 mouse liver microsomes assessed as compound remaining after 1 hr by LC-MS-MS. It is filed as ADME, Microsome. The settings on record: read-out: Stability. In a few lines: as §1
The subject of another data set is Vero. The data set can be described thus: Cytotoxicity against african green monkey Vero cells after 72 hrs by MTS assay. Particulars: Chlorocebus sabaeus. In kind it is cell-based. In a few lines: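 VERO cells (CCL-81), 72 h exposure, tetrazolium dye read-out.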

In brackets after ≈: the same amount, converted by molar mass. Where only a bound is given, the exact number is not on record here.

With `O=[N+]([O-])c1cn2c(n1)OC[C@@H](OCc1ccc(-c3ccc(OC(F)(F)F)cc3Cl)cc1)C2`, the results for the MIC in data set [1] and in data set [4] were 0.04 µM (≈ 0.0188 µg/mL) and 0.78 µM (≈ 0.366 µg/mL), respectively. In addition, the “fold change (FC)” value in data set [2] amounted to 23. Also, the remaining at 1 h is 91% in data set [3] and 86% in data set [6]. The same molecule displayed a CFU in data set [5] of 390. Besides, the IC50 in the data set on Vero is over 125 µM.

In the case of `O=[N+]([O-])c1cn2c(n1)OC[C@@H](OCc1ccc(-c3ccc(OC(F)(F)F)cc3F)cc1)C2`, the MIC in data set [1] worked out at 0.045 µM (≈ 0.0204 µg/mL); in data set [4], 0.72 µM (≈ 0.326 µg/mL). Besides, the “fold change (FC)” value in data set [2] was 46. Moreover, the results for the remaining at 1 h in data set [3] and in data set [6] were 88% and 89%, respectively. Also, the CFU in data set [5] was determined as 39. The molecule further returned an IC50 with Vero of over 125 µM.

Take `O=[N+]([O-])c1cn2c(n1)OC[C@@H](OCc1ccc(-c3ccc(Oc4ccccc4)cc3)cc1)C2`: the values for the MIC in data set [1] and in data set [4] were 0.04 µM (≈ 0.0177 µg/mL) and 2.7 µM (≈ 1.2 µg/mL), respectively. Moreover, in data set [2], the “fold change (FC)” value is listed as under 0.01. The remaining at 1 h in data set [3] is 22%; in data set [6], 48%. The same molecule had a CFU in data set [5] of 330000. Besides, the IC50 in the data set with Vero was over 125 µM.

Turning to `O=[N+]([O-])c1cn2c(n1)OC[C@@H](OCc1ccc(-c3ccccc3OCCCO)cc1)C2`, the MIC is 0.34 µM (≈ 0.145 µg/mL) in data set [1] and 2.7 µM (≈ 1.15 µg/mL) in data set [4]. Besides, in data set [2], the “fold change (FC)” value was under 0.01. Further, the remaining at 1 h in data set [3] was found to be 59%; in data set [6], 21%. The CFU in data set [5] came to 1100000. The molecule also returned an IC50 in the data set on Vero of over 125 µM.

As to `O=[N+]([O-])c1cn2c(n1)OC[C@@H](OCc1ccc(-c3ccc(OC(F)F)cc3)cc1)C2`, the MIC amounted to 0.05 µM (≈ 0.0209 µg/mL) in data set [1] and 0.77 µM (≈ 0.321 µg/mL) in data set [4]. Besides, in data set [2], the “fold change (FC)” value was determined as 8.5. The remaining at 1 h in data set [3] worked out at 94%; in data set [6], 77%. Further, the CFU in data set [5] stood at 1100. Further, in the data set with Vero, the half-inhibitory concentration (IC50) is over 125 µM.

Regarding `O=[N+]([O-])c1cn2c(n1)OC[C@@H](OCc1ccc(-c3ccc(CNc4ccccc4)cc3)cc1)C2`, the MIC was 0.06 µM (≈ 0.0274 µg/mL) in data set [1] and 0.63 µM (≈ 0.288 µg/mL) in data set [4]. In addition, the “fold change (FC)” value in data set [2] is reported as 0.03. The remaining at 1 h in data set [3] was 12%; in data set [6], 52%. This molecule also came in with a CFU in data set [5] of 500000. Besides, the IC50 in the data set on Vero was over 125 µM.

On to `COc1c(F)cc(F)cc1-c1ccc(CO[C@@H]2COc3nc([N+](=O)[O-])cn3C2)cc1`, for which the MIC in data set [1] worked out at 0.04 µM (≈ 0.0167 µg/mL); in data set [4], 0.86 µM (≈ 0.359 µg/mL). Further, the “fold change (FC)” value in data set [2] is recorded as 0.4. Further, the values for the remaining at 1 h in data set [3] and in data set [6] were 72% and 2%, respectively. In data set [5], the CFU is 200000. Besides, in the data set with Vero, the IC50 is over 125 µM.

`COc1ccc(-c2ccc(CO[C@@H]3COc4nc([N+](=O)[O-])cn4C3)cc2)cc1F`: the results for the MIC in data set [1] and in data set [4] were 0.04 µM (≈ 0.016 µg/mL) and 1.9 µM (≈ 0.759 µg/mL), respectively. Further, the “fold change (FC)” value in data set [2] is reported as 0.02. For the same molecule, the remaining at 1 h in data set [3] is 80%; in data set [6] it was 50%. This molecule also yielded a CFU in data set [5] of 850000. The IC50 in the data set with Vero is over 125 µM.

Regarding `COc1cccc(F)c1-c1ccc(CO[C@@H]2COc3nc([N+](=O)[O-])cn3C2)cc1`, the MIC in data set [1] was 0.13 µM (≈ 0.0519 µg/mL); in data set [4], 0.81 µM (≈ 0.323 µg/mL). Besides, the “fold change (FC)” value in data set [2] amounted to 0.07. In addition, the remaining at 1 h in data set [3] is 91%; in data set [6], 0%. The molecule further showed a CFU in data set [5] of 1100000. The same molecule registered an IC50 in the data set on Vero of over 125 µM.

For `O=[N+]([O-])c1cn2c(n1)OC[C@@H](OCc1ccc(-c3ccc(Cl)c(OC(F)(F)F)c3)cc1)C2`, the results for the MIC in data set [1] and in data set [4] were 0.04 µM (≈ 0.0188 µg/mL) and 0.95 µM (≈ 0.446 µg/mL), respectively. In addition, the “fold change (FC)” value in data set [2] is given as 9.7. Besides, the remaining at 1 h was 95% in data set [3] and 92% in data set [6]. Moreover, in data set [5], the CFU is recorded as 360. This molecule showed an IC50 with Vero of over 125 µM.

On to `O=[N+]([O-])c1cn2c(n1)OC[C@@H](OCc1ccc(-c3ccc(OCCCN4CCOCC4)cc3)cc1)C2`, for which the figures for the MIC in data set [1] and in data set [4] were 0.097 µM (≈ 0.048 µg/mL) and 1 µM (≈ 0.495 µg/mL), respectively. Moreover, in data set [2], the “fold change (FC)” value amounted to 0.05. Moreover, the remaining at 1 h in data set [3] is 11%; in data set [6], 14%. The molecule also had a CFU in data set [5] of 310000. This molecule also had an IC50 in the data set with Vero of over 125 µM.

With `O=[N+]([O-])c1cn2c(n1)OC[C@@H](OCc1ccc(-c3cccc(OCc4ccccc4)c3)cc1)C2`, the MIC in data set [1] is 0.12 µM (≈ 0.0549 µg/mL); in data set [4], 0.88 µM (≈ 0.403 µg/mL). For the same molecule, in data set [2], the “fold change (FC)” value was determined as 0.66. Further, the figures for the remaining at 1 h in data set [3] and in data set [6] were 64% and 50%, respectively. The molecule also gave a CFU in data set [5] of 120000. For the same molecule, in the data set with Vero, the IC50 is over 125 µM.
